Compound activity from PubChem BioAssay.
PolyA inhibitor = blocks polyadenylation in yeast reporter cells. S. cerevisiae SKY197-pL101 polyadenylation reporter, beta-gal luminescence; efflux-impaired pdr1/pdr3 knockout yeast; score 100 = 6 SD above DMSO. activity score, % at 12 µM. 300,000 compounds, 0.02% hits. AID 1875;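 active = lowest replicate activity score at least 50, where 100 means six control SD above control mean; inconclusive = lowest score under 50 but half or more replicates reach 50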;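 note: yeast exposed to compound for 9 h at 30 °C; higher score means more reporter readthrough which indicates perturbed polyadenylation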
proCasp3 act = procaspase-3 (human) activation; P42574; recombinant procaspase-3 D3A, Ac-DEVD-pNA absorbance 405 nm; activation, % at 8.5 µM; 330,000 compounds, 0.11% hits; AID 463141;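 active = activation above the mean of all tested compounds plus 3 SD, cut at about 21% in these data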
Target sequence (P42574 whole entry D9A/D28A/D175A): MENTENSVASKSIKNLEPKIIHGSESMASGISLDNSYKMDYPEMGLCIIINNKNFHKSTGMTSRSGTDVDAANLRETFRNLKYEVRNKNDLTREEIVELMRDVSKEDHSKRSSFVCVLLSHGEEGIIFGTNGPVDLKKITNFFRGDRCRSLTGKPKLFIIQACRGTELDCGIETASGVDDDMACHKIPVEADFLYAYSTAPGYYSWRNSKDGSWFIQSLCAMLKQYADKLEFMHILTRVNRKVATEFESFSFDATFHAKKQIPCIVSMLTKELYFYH
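Assay system: Autoprocessing-dead procaspase-3 D3A mutant enzyme; also added: Ac-DEVD-pNA; doses: one concentration, 8.5 µM nominal, 0.8% DMSO; times: 1 h compound preincubation, 2 h substrate hydrolysis at 25 °C; technique: 405 nm absorbance of p-nitroaniline, reads at 0 and 120 min; measure: % activation between DMSO and enzyme-spiked controls; repeats: single replicate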
AHR activator = human AHR activation. AID 2796. activation, % at 5 µM. AHR-responsive luciferase reporter cells, luminescence. 320,000 compounds, 2.5% hits; in the data active = activation above about 47%
proCasp7 act = counter-screen: procaspase-7 (human) activation. activation, % at 8.5 µM. recombinant procaspase-7, Ac-DEVD-pNA absorbance 405 nm; D23A/D198A/D206A triple mutant, cannot self-cleave; scale: DMSO 0, 5 µM enzyme 100. 330,000 compounds, 0.093% hits;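 active = percent activation above the screen-wide mean plus 3 SD, cut at about 25% in these data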
Target sequence (P55210 whole entry D23A/D198A/D206A): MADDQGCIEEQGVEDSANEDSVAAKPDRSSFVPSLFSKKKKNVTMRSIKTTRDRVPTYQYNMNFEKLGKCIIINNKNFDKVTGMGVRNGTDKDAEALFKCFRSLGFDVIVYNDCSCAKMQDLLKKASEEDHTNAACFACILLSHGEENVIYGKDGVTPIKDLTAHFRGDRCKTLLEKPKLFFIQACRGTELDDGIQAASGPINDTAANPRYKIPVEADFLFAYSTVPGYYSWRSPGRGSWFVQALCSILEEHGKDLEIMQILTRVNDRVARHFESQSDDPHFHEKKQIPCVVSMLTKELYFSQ
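signal = Epi-absorbance of released pNA at 405 nm, two timepoints | assay system = Uncleavable procaspase-7 mutant enzyme | reagent = Ac-DEVD-pNA substrate, 400 µM as added | times = 1 h enzyme–compound preincubation and 2 h substrate reaction, both 25 °C | benchmarks = low DMSO alone, high DMSO plus 5 µM PC-7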
Of the large screens only hits and unclear results are named; the others gave an inactive call. The list is not random: actives were taken first. Their share in the collection is about 2.6%.

CN1C2=NCCN2C(=O)c2ccccc21	AHR activator 52
OCCSc1nc(N2CCOCC2)nc(N2CCOCC2)n1	none
CCn1nc(C)c(/C=N\NC(=O)c2ccc3c(c2)OCO3)c1C	AHR activator 73
CC(=O)c1c(C)[nH]c(C(=O)NC2=NCCS2)c1C	AHR activator 75.2
COc1ccccc1C(=O)O/N=C(\N)c1ccc(Cl)cc1	AHR activator 69.0
Cc1ccc(NC(=O)c2cc([N+](=O)[O-])ccc2NCc2cccnc2)cc1	AHR activator 75
O=C(CCn1cccc1)Nc1ccc(OC(F)(F)F)cc1	none
COc1ccc(-c2nnc(Nc3nc4c(OC)cccc4s3)o2)cc1	AHR activator 75
COc1cccc(NC(=O)Nc2ccncc2)c1	none
CC(=O)c1c(C)[nH]c(C(=O)Nc2ccc(Cl)cc2F)c1C	none
Cc1c(OCC(=O)N2CCC(C(=O)O)CC2)ccc2c1oc(=O)c1ccccc12	none
C/C(=N\NC(=O)c1ccccc1O)c1ccc(NC(=O)Cc2ccccc2)cc1	AHR activator 52
Nc1ccccc1O	AHR activator 73.6 (no result: PolyA inhibitor)
Cn1c(CNC(=O)c2ccccc2F)cc2ccccc21	AHR activator 49.5
CCCN(CCC)C(=O)c1cc(-c2ccc3c(c2)OCO3)nc2ccccc12	AHR activator 66
O=C(Nn1c(-c2ccc(Br)cc2)nc2ccccc2c1=O)c1ccc([N+](=O)[O-])cc1	AHR activator 61.6
CC(=O)c1ccc(-c2ccc(C(=O)NC3CC(C)(C)NC(C)(C)C3)o2)cc1	none
COC(=O)c1[nH]c2cc(C)ccc2c1NC(=O)CN1CCCc2ccccc21	AHR activator 67
COc1ccc(/C=C/C(=O)Nc2nonc2NC(C)=O)cc1	AHR activator 48.9
O=C(NCc1ccc(F)cc1)C1CCCN1S(=O)(=O)c1ccccc1C(F)(F)F (stereo not drawn)	none (no result: PolyA inhibitor)
Nc1ccccc1C(=O)N=Nc1[nH]c(N)c2ccccc12	AHR activator 61
COc1ccccc1/C=C/C(=O)c1ccc(Cl)cc1	AHR activator 91.3
Cc1ccc(S(=O)(=O)NC(=O)NC(C)c2ccc(F)cc2)cc1 (stereo not drawn)	none
CCn1c(C)csc1=NC(=O)c1ccccc1	AHR activator 61
CC(C)c1ccc2c(c1)C1(NN=C(c3ccccc3)S1)C(=O)N2 (stereo not drawn)	none
O=C(c1cc2cc([N+](=O)[O-])ccc2oc1=O)N1CCN(C2CCCCC2)CC1	none
Cc1ccc(O)c(Nc2ncnc3ccc([N+](=O)[O-])cc23)c1	AHR activator 50
COc1cnc(-c2ccccn2)nc1N(C)c1ccccc1	none
O=c1[nH]c2ccccc2nc1/C=C/c1ccc(F)cc1	AHR activator 74.4
Cc1csc(N/N=C/c2ccc(O)c([N+](=O)[O-])c2)n1	none
CN(CCCN1CCOCC1)Cc1cn(C)nc1-c1ccccc1F	none
c1ccc2c(c1)CC/C2=N/Nc1nc2ccccc2[nH]1	AHR activator 48.2
CC(=O)Nc1cccc(C(=O)OCc2csc(CC(=O)Nc3ccccc3C)n2)c1	none (no result: PolyA inhibitor)
CCOC(=O)Cc1c(C)c2c(C)nn(-c3ccccc3)c2oc1=O	none
O=C(O)Cn1cc(/C=C2\SC(=O)N(c3ccccc3)C2=O)c2ccccc21	none
CC1(CCc2ccccc2)NC(=S)N(c2ccccc2)N1 (stereo not drawn)	none
CSCCC(NS(=O)(=O)c1cccc(C(F)(F)F)c1)C(=O)N(C)CCOc1ccc(Cl)cc1 (stereo not drawn)	none
C#CCn1cc(Cl)cc(C(=O)Nc2ccccc2)c1=O	AHR activator 62
CC(C)(C)Cc1nnc(NC(=O)c2ccc3c(c2)OCO3)s1	AHR activator 49
COc1ccc2nc(NC(=O)Nc3cccc4ccccc34)sc2c1	AHR activator 64.5
Cc1oc(-c2ccc(Cl)cc2)nc1CS(=O)CC(=O)NCc1ccc2c(c1)OCO2 (stereo not drawn)	none
CCOC(=O)/C(C#N)=C/c1c(Oc2cccc(C)c2)nc2c(C)cccn2c1=O	none
Cc1c(CN(C)Cc2cn(C)nc2-c2ccccc2F)[nH]c2ccccc12	AHR activator 48.0
CN(CC(=O)Nc1ccccc1Br)CC(=O)Nc1ccccc1C(F)(F)F	none
COc1ccc(-c2ccc(SCC(=O)NCc3ccco3)nn2)cc1	none
CC1=CCC2C(=O)N(c3cccc(C(=O)Nc4ccccc4Cl)c3)C(=O)C2C1 (stereo not drawn)	none
Cc1ccc(NC(=O)CCC(=O)NNC(=O)COc2ccc([N+](=O)[O-])cc2)cc1C	AHR activator 53.3
CSCC[C@H](NC(=O)N1CCn2c1nc1ccccc12)C(=O)N1CCCCC1	none
CC(C)(C)C1CCC(=NNc2nc3ccccc3[nH]2)CC1 (stereo not drawn)	none
CCc1ccc2c(c1)C1(NN=C(c3ccc(C)cc3)S1)C(=O)N2 (stereo not drawn)	AHR activator 55
COc1cccc(/C=N/n2c(-c3n[nH]c4c3CCC4)n[nH]c2=S)c1OC	AHR activator 51.4
FC(F)(F)c1nc(N2CCN(c3ccccc3)CC2)nc2c1CCCCC2	AHR activator 65
CCC(C)Nc1nc(-c2ccc3c(c2)NC(=O)CO3)cs1 (stereo not drawn)	AHR activator 63
Cc1ccccc1-c1nnc(-c2ccc(Cl)cc2)o1	AHR activator 54.1
Cc1cc(Br)c2c(c1)C1(OCCO1)C(=O)N2	none
Oc1ccc(Br)cc1-c1cc(-c2ccccc2)n[nH]1	AHR activator 61
COc1ccc(CCN2CC(C(=O)N(C)C3CCOCC3)CCC2=O)cc1 (stereo not drawn)	none
C/C(=N\Nc1ncc(Cl)cc1Cl)c1ccc2c(c1)OCO2	none
COc1cccc(-c2nc3ccccc3s2)c1	AHR activator 68.4
Cc1ccc(C(C)NC(=O)c2ccc3c(c2)OCO3)cc1C (stereo not drawn)	none
O=C(CC(NC(=O)c1ccccc1Cl)c1ccccc1)Nc1ccc2c(c1)OCO2 (stereo not drawn)	AHR activator 59.7 (no result: PolyA inhibitor)
CCC(C)[C@H]1CNCCN1CCC12CC3CC(CC(C3)C1)C2 (stereo partly drawn)	none (no result: PolyA inhibitor)
COc1ccccc1C(=O)N/N=C/c1ccc(Cl)s1	AHR activator 48.8
O=C(N/N=C/c1ccc([N+](=O)[O-])cc1)c1cc(-c2ccc3c(c2)OCO3)n[nH]1	none
Cc1ccc2[nH]c3c(c2c1)CCc1cn[nH]c1-3	AHR activator 53
O=C(Nc1ccc2c(c1)OCO2)N1CCN(c2ccc(F)cc2)CC1	AHR activator 58.0
COc1ccc(-c2cc(N)n(CCC#N)n2)c(OC)c1	none
CSc1cccc(NC(=O)CCc2ccccc2)c1	none
CCOC(=O)c1cc(-c2ccc(OC(F)F)cc2)nc2c1c(=O)[nH]c(=O)n2C	AHR activator 61
Cn1c2ccccc2c(=O)c2ccc(C#CC3(N)CCCCC3)cc21	none
